A short description of series [1]: Antioxidant activity against lipid peroxidation at 90 uM after 10 hrs by ferric thiocyanate method relative to control. It counts as functional. Put shortly: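 Linoleic acid (>99%) emulsified with Tween 20, biphasic autoxidation system; each antioxidant at 90 µM final, held at 50 °C in the dark; lipid peroxidation read by ferric thiocyanate absorbance at 10 h, expressed as percent inhibition (%Pi) against untreated control; triplicate, mean ± standard error.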

In series [2] the test system is Radical scavenging activity. The experiment in a line: Antioxidant activity assessed as DPPH free radical scavenging activity at 25 uM after 20 mins relative to control. It counts as functional. The procedure, abridged: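 DPPH radical scavenging run in methanol and in acetate-buffered (pH 5.5) methanol; antioxidant:DPPH molar ratio 0.25; triplicate, repeated five times; mean ± standard error.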
(Loss of DPPH colour is used to gauge radical scavenging.)

For series [3], the target named is Xanthine dehydrogenase/oxidase (Homo sapiens, UniProt P47989). The experiment in a line: Inhibition of xanthine oxidase after 15 mins. The conditions noted are these: 0.25 h. The procedure, abridged:
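Xanthine oxidase inhibition with test agent at 0.1 mM; triplicate, mean ± standard error.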

Chain of Xanthine dehydrogenase/oxidase (P47989 whole entry): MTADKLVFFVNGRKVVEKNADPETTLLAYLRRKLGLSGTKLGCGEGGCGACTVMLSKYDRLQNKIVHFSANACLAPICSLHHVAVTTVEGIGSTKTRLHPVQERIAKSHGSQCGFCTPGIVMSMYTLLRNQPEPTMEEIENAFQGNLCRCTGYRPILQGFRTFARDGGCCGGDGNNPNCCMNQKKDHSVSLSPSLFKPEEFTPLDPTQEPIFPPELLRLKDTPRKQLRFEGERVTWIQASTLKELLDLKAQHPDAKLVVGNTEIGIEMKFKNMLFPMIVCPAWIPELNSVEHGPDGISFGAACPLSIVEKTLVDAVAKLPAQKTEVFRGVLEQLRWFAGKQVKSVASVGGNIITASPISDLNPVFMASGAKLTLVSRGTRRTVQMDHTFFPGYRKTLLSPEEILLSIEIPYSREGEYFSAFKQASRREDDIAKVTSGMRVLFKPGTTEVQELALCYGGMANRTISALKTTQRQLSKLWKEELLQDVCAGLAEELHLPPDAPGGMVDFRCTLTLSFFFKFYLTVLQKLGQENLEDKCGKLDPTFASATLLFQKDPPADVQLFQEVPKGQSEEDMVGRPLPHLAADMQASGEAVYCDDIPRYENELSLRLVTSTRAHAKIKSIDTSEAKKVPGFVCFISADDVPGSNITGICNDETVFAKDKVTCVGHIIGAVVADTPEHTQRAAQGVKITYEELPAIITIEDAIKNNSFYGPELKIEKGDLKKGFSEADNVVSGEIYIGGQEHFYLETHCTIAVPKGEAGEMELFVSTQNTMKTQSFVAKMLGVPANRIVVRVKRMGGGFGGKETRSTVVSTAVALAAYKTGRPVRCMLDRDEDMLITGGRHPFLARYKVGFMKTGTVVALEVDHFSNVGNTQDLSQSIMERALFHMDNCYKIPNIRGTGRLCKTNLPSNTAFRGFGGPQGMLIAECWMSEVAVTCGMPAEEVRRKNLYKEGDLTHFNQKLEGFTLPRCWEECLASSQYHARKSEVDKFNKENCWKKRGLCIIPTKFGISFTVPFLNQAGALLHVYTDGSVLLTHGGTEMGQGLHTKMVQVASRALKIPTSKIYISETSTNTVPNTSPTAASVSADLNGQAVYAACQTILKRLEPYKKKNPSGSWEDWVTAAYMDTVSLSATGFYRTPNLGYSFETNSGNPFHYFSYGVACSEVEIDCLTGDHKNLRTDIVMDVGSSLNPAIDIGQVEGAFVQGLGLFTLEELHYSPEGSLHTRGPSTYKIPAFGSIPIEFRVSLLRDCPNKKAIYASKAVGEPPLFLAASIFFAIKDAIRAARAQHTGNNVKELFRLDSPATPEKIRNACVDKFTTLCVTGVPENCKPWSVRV

In series [1], `NC(=O)[C@H](CS)NC(=O)[C@H](Cc1cnc[nH]1)NC(=O)/C=C/c1ccc(O)c(O)c1` registered an Activity of 79%.

With `NCCCC[C@H](NC(=O)[C@H](Cc1cnc[nH]1)NC(=O)/C=C/c1ccc(O)c(O)c1)C(N)=O`, the Activity in series [2] was determined as 54%; in series [1] it was 76%.

Compound `C[C@H](NC(=O)/C=C/c1ccc(O)c(O)c1)C(=O)N[C@@H](Cc1cnc[nH]1)C(N)=O` gave an Activity in series [1] of 84%.

Turning to `NC(=O)[C@H](CO)NC(=O)[C@H](Cc1cnc[nH]1)NC(=O)/C=C/c1ccc(O)c(O)c1`, the Activity in series [1] was 71%.

In series [1], `NC(=O)CCNC(=O)[C@H](Cc1cnc[nH]1)NC(=O)/C=C/c1ccc(O)c(O)c1` came in with an Activity of 71%.

In series [1], `NC(=O)[C@@H]1CCCN1C(=O)[C@H](Cc1cnc[nH]1)NC(=O)/C=C/c1ccc(O)c(O)c1` had an Activity of 61%.

Consider `NC(=O)[C@H](Cc1cnc[nH]1)NC(=O)[C@H](CO)NC(=O)/C=C/c1ccc(O)c(O)c1`, for which the Activity in series [1] amounted to 83%.

For `COc1ccc(O)c(C(C)(C)C)c1.COc1ccc(O)cc1C(C)(C)C`, the Activity in series [2] was 62%; in series [1], 86%.

In the case of `NC(=O)[C@H](Cc1ccccc1)NC(=O)[C@H](Cc1cnc[nH]1)NC(=O)/C=C/c1ccc(O)c(O)c1`, the Activity in series [1] was found to be 72%.

In the case of `NC(=O)[C@H](Cc1cnc[nH]1)NC(=O)[C@H](CC(=O)O)NC(=O)/C=C/c1ccc(O)c(O)c1`, the Activity in series [2] amounted to 52%; in series [1] it was 82%.

For the compound `NC(=O)[C@H](Cc1cnc[nH]1)NC(=O)[C@H](Cc1cnc[nH]1)NC(=O)/C=C/c1ccc(O)c(O)c1`, the Activity in series [1] stood at 80%.

As for `NC(=O)[C@H](Cc1cnc[nH]1)NC(=O)[C@H](Cc1ccccc1)NC(=O)/C=C/c1ccc(O)c(O)c1`, the Activity in series [2] was determined as 59%; in series [1], 80%.

On to `O=C(O)/C=C/c1ccc(O)c(O)c1`, for which the Activity in series [2] amounted to 47%.

As to `NC(=O)[C@H](Cc1cnc[nH]1)NC(=O)CCNC(=O)/C=C/c1ccc(O)c(O)c1`, the Activity in series [2] was found to be 70%; in series [1] it was 64%.

`NC(=O)[C@H](Cc1cnc[nH]1)NC(=O)[C@H](CS)NC(=O)/C=C/c1ccc(O)c(O)c1`: the Activity in series [1] is 84%.

Regarding `NCCCC[C@H](NC(=O)/C=C/c1ccc(O)c(O)c1)C(=O)N[C@@H](Cc1cnc[nH]1)C(N)=O`, the Activity in series [2] was 65%; in series [1], 84%.

As to `NC(=O)[C@H](CC(=O)O)NC(=O)[C@H](Cc1cnc[nH]1)NC(=O)/C=C/c1ccc(O)c(O)c1`, the Activity in series [2] is 49%; in series [1], 73%.

On to `NC(=O)[C@H](Cc1cnc[nH]1)NC(=O)[C@@H]1CCCN1C(=O)/C=C/c1ccc(O)c(O)c1`, for which, in series [3], the “inhibition (INH)” value is listed as 52%. Also, the Activity worked out at 71% in series [2] and 87% in series [1].

`C[C@H](NC(=O)[C@H](Cc1cnc[nH]1)NC(=O)/C=C/c1ccc(O)c(O)c1)C(N)=O` gave an Activity in series [1] of 66%.

In the case of `NC(=O)[C@H](Cc1ccccc1)NC(=O)/C=C/c1ccc(O)c(O)c1`, the Activity in series [2] was determined as 51%; in series [1] it was 73%.

The record behind these values is ChEMBL document CHEMBL1177760, “Antioxidative activities of histidine containing caffeic acid-dipeptides” (Bioorg Med Chem Lett, 2010).
